ChEMBL document CHEMBL2396552, “Novel inhibitors of a Grb2 SH3C domain interaction identified by a virtual screen” (Bioorg Med Chem, 2013)
Activity calls are given as the source filed them.

Tests used:
[1] = target: T1, Growth factor receptor-bound protein 2 (Homo sapiens, UniProt P62993); assay: Binding affinity to wild type human Grb2 SH3C domain at 50 to 100 uM by SPR assay
Summary of the method: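 Untagged Grb2 SH3C was amine-coupled to a CM5 chip at about 1500 RU. Compounds at 50 and 100 µM in HBS-N (10 mM Hepes pH 7.4, 150 mM NaCl) with 5% DMSO and 0.01% Tween 20 were injected for 120 s at 40 µL/min and 25 °C. Responses were double-referenced. Binders were defined by a response of at least 5 RU at 100 µM, derived from a KD cutoff of ≤1 mM.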
Target sequence in this assay (P62993 whole entry, looked up, the tested form may be a part): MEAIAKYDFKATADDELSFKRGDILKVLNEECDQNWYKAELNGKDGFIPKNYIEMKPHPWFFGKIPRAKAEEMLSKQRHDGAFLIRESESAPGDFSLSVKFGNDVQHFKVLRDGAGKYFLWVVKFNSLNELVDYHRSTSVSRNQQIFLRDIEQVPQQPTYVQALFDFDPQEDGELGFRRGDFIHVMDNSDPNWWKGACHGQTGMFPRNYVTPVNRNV

[2] = target: T1, Growth factor receptor-bound protein 2; assay: Binding affinity to GST-tagged Grb2 SH3C domain (unknown origin) using biotinylated Gab2b peptide as substrate at 5 mM by SDS-PAGE analysis
Summary of the method: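 Purified GST–Grb2 SH3C (10 µg/sample) was pre-incubated with compound at 5 mM, in duplicate, for 2 h at 4 °C. Streptavidin beads carrying biotinylated Gab2b peptide were then added for 30 min. After PBS-T washes, bound protein was resolved by SDS-PAGE, Coomassie-stained and scored by densitometry relative to the no-inhibitor control (100%).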
Target sequence in this assay (P62993 whole entry, looked up, the tested form may be a part): as above

[3] = target: T1, Growth factor receptor-bound protein 2; assay: Competitive inhibition of GST-tagged Grb2 SH3C domain (unknown origin)-Gab2 interaction incubated 2 hrs prior to biotinylated Gab2b peptide addition measured after 30 mins by SDS-PAGE analysis
Summary of the method: (§1)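 Concentration-response format of the bead pull-down. GST–Grb2 SH3C (10 µg) was pre-incubated 2 h at 4 °C with increasing compound concentrations in Tris pH 7.5 buffer containing 5% DMSO. Biotin-Gab2b peptide–streptavidin beads were added for 30 min. Bound protein was measured by SDS-PAGE/Coomassie densitometry, normalized to the no-inhibitor sample, and fitted to a sigmoidal inhibition model by nonlinear regression. Gels represent 4–6 repeats.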
Target sequence in this assay (P62993 whole entry, the tested form may be a part): as the sequence (P62993 whole entry, looked up, the tested form may be a part) above

[4] = target: T1, Growth factor receptor-bound protein 2; assay: Binding affinity to wild type human Grb2 SH3C domain at > 200 uM by SPR assay
Target sequence in this assay (P62993 whole entry, looked up, the tested form may be a part): as above

[5] = target: T1, Growth factor receptor-bound protein 2; assay: Binding affinity to Grb2 SH3C domain (unknown origin) at 1 mM by isothermal titration calorimetry
Summary of the method: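 ITC at 25 °C used 20 µM purified Grb2 SH3C in the cell, in 50 mM Hepes pH 7.5, 50 mM NaCl, 0.5% DMSO. Compound at 1 mM in the same buffer was titrated in: one 4 µL injection followed by 18 injections of 15 µL.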
Target sequence in this assay (P62993 whole entry, looked up, the tested form may be a part): as above

[6] = target: T1, Growth factor receptor-bound protein 2; assay: Inhibition of GST-tagged Grb2 SH3C domain (unknown origin)-Gab2 interaction up to 20 mM incubated 2 hrs prior to biotinylated Gab2b peptide addition measured after 30 mins by SDS-PAGE analysis; summary of the method: as §1
Target sequence in this assay (P62993 whole entry, looked up, the tested form may be a part): as above

Compound	Activity [2]	further results
NC1CCC(NC2CCC(N)CC2)CC1 (configuration not stated)	> 20%	Activity [1]: Active
Nc1n[nH]c2cc(O)[nH]c(=O)c12	> 20%	
C1CN=C(C2=NCCCN2)NC1	inactive	
Cc1nnc2c3nccnc3c(N)nn12	inactive	
Nc1nc(N)c2cnnn2n1	inactive	
Cc1ccc(O)c(C2CC(=O)NC(N)=N2)c1 (configuration not stated)	inactive	Activity [1]: Active
N=C(NC1CCC(C2CCC(N)CC2)CC1)C(=N)NC1CCC(C2CCC(N)CC2)CC1 (configuration not stated)	> 20%	Activity [1]: Active
Cn1c(N)nc2nc[nH]c2c1=O	inactive	
N=C(NC1=NCCN1)C(=N)NC1=NCCN1	inactive	
Cc1cnc2c(c1)CCCC2C(N)=S (configuration not stated)	> 20%	
Nc1nc(N)n(Cc2ccc3c(c2)OCO3)n1	inactive	
CC(CC(=N)N)NC(=O)C1CCC(N)=N1 (configuration not stated)	inactive	
CC1(C)N=C(N)N=C(N)N1c1cccc(CCCCc2cccc(N)c2)c1	> 20%	IC50 [3]: 5.7 mM; Activity [1]: Active; Activity [4]: Active; Activity [5]: inactive
Cn1cnc(N)c2ncnc1-2	inactive	
CN1CC(=O)N=C(N)N=C1N	inactive	
NCCN1CCN=C1C1=NCCN1CCN	inactive	
NC=C1C(=O)NC(=O)NC1=O	inactive	

Compound	Activity [2]	further results
CC1(C)N=C(N)N=C(N)N1c1cccc(OCc2cccc(N)c2)c1	inactive	Activity [1]: Active
NC(C(=O)O)C(O)c1c[nH]cn1 (configuration not stated)	inactive	
CC1(C)N=C(N)N=C(N)N1c1cccc(/C=C/C=C/c2cccc([N+](=O)[O-])c2)c1	> 20%	IC50 [3]: 0.32 mM; Activity [1]: Active; Activity [4]: Active; Activity [5]: inactive
CC1(C)N=C(N)N=C(N)N1c1cccc(OCCOc2cccc(N)c2)c1	inactive	Activity [1]: Active
Nc1nsc2nc3ccccc3cc12	inactive	
Cc1ccc(C(/C=C/c2ccccc2)=N/NC(=N)N)cc1	> 20%	Activity [1]: Active
NC1=NS(=O)(=O)Nc2nn(-c3ccccc3)nc21	inactive	
NC[C@@H]1[C@@H](CN)[C@H]2C=C[C@@H]1CC2	> 20%	
CC1(C)N=C(N)N=C(N)N1c1cccc(CO)c1	inactive	
Cn1c(CCNC(=N)CSS(=O)(=O)O)nc2ccccc21	inactive	
CC1(C)N=C(N)N=C(N)N1c1cc(C(F)(F)F)cc(C(F)(F)F)c1	inactive	
Nc1n[nH]c(=O)n2ncnc12	inactive	
C/C(=N\NC(=N)N)c1cnc(C)nc1C	inactive	
CN1C[C@@H]2[C@@H](N)N=C(N)N[C@@H]2C1(C)C	inactive	
N=C(NCCN)C(=N)NCCN	inactive	
CC1(C)N=C(N)N=C(N)N1c1cccc(OCC#N)c1	> 20%	Activity [1]: Active; Activity [4]: Active; inhibition [6]: Active
CC(=O)c1ccc(/N=N/c2c(N)nc(N)nc2N)cc1	> 20%	Activity [1]: Active
